Source: PubChem BioAssay
M5 ag: agonists of human muscarinic M5 receptor (CHRM5); activation, % at 3 µM; 360,000 compounds, 0.19% hits; P08912; CHO-K1 hM5 cells, Fluo-8 calcium fluorescence; 0% DMSO wells, 100% maximal acetylcholine response;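 active means activation above the run's mean over test compounds plus 3 SD, cut at about 23% in these data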;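 further: signal is peak over basal fluorescence ratio across the kinetic read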
Target sequence (P08912 whole entry, looked up): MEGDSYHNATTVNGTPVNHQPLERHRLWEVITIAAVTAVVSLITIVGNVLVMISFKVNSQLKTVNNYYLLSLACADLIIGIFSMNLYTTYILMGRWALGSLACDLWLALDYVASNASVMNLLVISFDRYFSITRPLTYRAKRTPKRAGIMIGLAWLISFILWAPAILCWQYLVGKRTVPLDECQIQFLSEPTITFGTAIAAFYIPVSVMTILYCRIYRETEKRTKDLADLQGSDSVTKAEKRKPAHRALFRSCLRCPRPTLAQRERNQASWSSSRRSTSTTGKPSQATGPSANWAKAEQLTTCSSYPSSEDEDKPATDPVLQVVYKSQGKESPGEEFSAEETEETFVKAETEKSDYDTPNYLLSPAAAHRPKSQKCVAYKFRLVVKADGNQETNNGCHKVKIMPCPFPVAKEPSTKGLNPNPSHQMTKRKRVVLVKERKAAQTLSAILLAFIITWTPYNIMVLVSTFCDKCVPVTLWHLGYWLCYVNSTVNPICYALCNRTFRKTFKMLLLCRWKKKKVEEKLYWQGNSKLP
M5 antag: CHRM5 antagonism in calcium assay; CHO-hM5 cells, Fluo-8 calcium fluorescence, ACh EC80; 360,000 compounds, 0.59% hits; inhibition, % at 3 µM; AID 624040;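 active means inhibition above a per-plate cutoff, the mean of that plate's test compounds plus 3 SD, cut at about 27% in these data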
CHRM4 antagonist: blocks acetylcholine activation of human M4 receptor | P08173 | CHO-hM4 cells, ACh EC80, Fluo-8 calcium fluorescence | inhibition, % at 3 µM | 360,000 compounds, 0.73% hits;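 active means inhibition above its plate's cutoff, the mean inhibition of sample wells plus 3 SD, cut at about 27% in these data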
M4 PAM: CHRM4 positive allosteric modulation. P08173. CHO-K1 hM4/Gqi5, Fluo-8 calcium fluorescence, ACh EC20; 0% = ACh EC20, 100% = maximal ACh. activation, % at 3 µM. 360,000 compounds, 0.4% hits. AID 624126;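 active means activation above its plate's cutoff, the mean activation of sample wells plus 3 SD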
CHRM5 PAM: CHRM5 positive allosteric modulation; CHO-K1 hM5, Fluo-8 calcium, ACh EC20 PAM; 0% = ACh EC20, 100% = ACh EC100; P08912; 360,000 compounds, 0.3% hits; AID 624038; activation, % at 3 µM;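 active means activation above the run cutoff, the mean activation of all test compounds plus 3 SD, cut at about 18% in these data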
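Probe or stimulus: acetylcholine, EC20 level; Assay system: human M5 receptor in CHO-K1 cells; Schedule: compound preincubation 140 s before EC20 acetylcholine addition; Technique: intracellular calcium via Fluo-8 fluorescence; Dosing: single-point, 3 µM nominal; Read-out basis: percent activation from peak-over-basal fluorescence ratio, scaled EC20-to-EC100 acetylcholine; Repeats: one well per compound, no replicates.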
M4 ag: agonists of human muscarinic M4 receptor (CHRM4); activation, % at 3 µM; P08173; CHO-K1 hM4/Gqi5, Fluo-8 calcium fluorescence; vehicle 0%, full acetylcholine response 100%; 360,000 compounds, 0.14% hits;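 active means activation above the run mean over all test wells plus 3 SD, cut at about 32% in these data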;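 further: peak over basal fluorescence ratio per well then scaled between controls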
Each line names hits and unclear results; the compound was inactive in the other large screens. Rows were chosen to be rich in hits. Some 1.8% of all compounds tested hit in one or more screens of this group.

O=C(CCS(=O)(=O)c1ccccc1)OCc1ccc([N+](=O)[O-])cc1	none
CCOc1ccc(CCNC(=O)CSc2n[nH]c(N)n2)cc1OCC	M5 antag 30
COc1ccc(C(=O)Oc2cc3c4c(c2)C(C)=CC(C)(C)N4C(=O)C3=O)cc1OC	none
Cc1cccc(N2CC(O)(c3cccs3)[N+]3=C2CCCC3)c1C (centres undefined)	CHRM4 antagonist 30
COc1ccc([C@H]2CC(=O)C=C(c3ccc(C(F)(F)F)c(C(F)(F)F)c3)C2)cc1OC	CHRM5 PAM 20
CCC(=O)Nn1cnc2c(c1=O)C1(CCCCC1)Cc1ccccc1-2	CHRM5 PAM 18
N/C(=N\c1nc(CSc2ccccn2)cc(=O)[nH]1)Nc1ccc(Cl)cc1Cl	none
CN(C)CC(=O)N[C@@H]1C=C[C@@H](CC(=O)NCCN2CCCCC2)O[C@@H]1CO	none
O=C(Nc1ccc(Cl)cc1)c1ccc(-n2cncn2)c([N+](=O)[O-])c1	CHRM4 antagonist 29
CC(C)(C)C1=CC(O)(c2ccccc2)C=C(C(C)(C)C)C1=O	none
CCc1ccc2nc(SCC(=O)Nc3nnc(C)s3)c(C)cc2c1	none
Cc1cccc(NC(=O)[C@H](NC(=O)[C@@H]2Cc3ccccc3CN2)c2ccccc2)c1	none
CCNC(=O)N(C)c1c(CC)nc2ccc(C(=O)Nc3cccc(OCC(=O)N(C)C)c3)cn12	none
CC1=C/C(=N\OS(=O)(=O)c2ccccc2)C(C)=CC1=O	M5 ag 44, M5 antag 66, CHRM4 antagonist 70
CCCNC(=O)C1(C)CCCN(C(=O)Cc2ccc3ccccc3c2)C1 (centres undefined)	none
COc1ccc(C2C(C#N)=C(N)Oc3cc(O)ccc32)cc1OC (centres undefined)	none
CCOC(=O)Nc1ccc2c(c1)N(C(=O)CCN1CCN(C)CC1)c1ccccc1S2	none
O=C(O)c1ccccc1C(=O)c1ccc(N2CCCC2)c([N+](=O)[O-])c1	none
O=S1(=O)CC(N2CCN(CC3CC3)CC2)CN1Cc1cn(Cc2ccccc2C(F)(F)F)nn1 (centres undefined)	none
Brc1ccc(CNc2ccc3ncccc3c2)cc1	M5 antag 31.7
CCOC(=O)c1c(NC(=O)CSc2nnc(-c3ccco3)o2)sc(C)c1C	M4 PAM 36
NC(=O)c1nsc(C(=O)N(c2cccc(F)c2)C(C(=O)NC2CCCC2)c2ccc(O)cc2)c1N (centres undefined)	none
CN1CCN(C(c2ccccc2)c2ccccc2)CC1	M5 antag 83, CHRM4 antagonist 57
COC(=O)CCCCCN1C(=O)NC(C2CC2)C(C(=O)OCc2ccccc2)=C1C (centres undefined)	M5 antag 29
O=C(CCl)NC(Cc1ccccc1)C(=O)OCC(=O)c1ccc(-c2ccccc2)cc1 (centres undefined)	CHRM4 antagonist 27.3
COc1ccc(S(=O)(=O)N2CCCCC2)cc1NC(=O)CN(Cc1ccco1)Cc1ccco1	M5 antag 43.5, CHRM4 antagonist 26.6
O=C(Nc1ccc(Cl)cc1)C1CCCN(c2cnccn2)C1 (centres undefined)	none
Cc1nc2ccccc2nc(C)c1=NOCc1ccc(C#N)cc1	M4 PAM 19
Cc1cccc(C)c1-n1c(C)cc(/C=N\Nc2ccc([N+](=O)[O-])cn2)c1C	CHRM4 antagonist 35
CCCOc1ccc(C(C(=O)OCCN(CC)CC)c2ccccc2)cc1 (centres undefined)	M5 antag 55
O=C(Nc1ccc(Cl)cc1)Nc1cc([N+](=O)[O-])ccc1F	none
O=S(=O)(c1ccc(N2CCCCCC2)nc1)N1CCCC1	CHRM4 antagonist 29
Cc1ccc2c(c1)C(=O)C(=O)N2Cc1ccc(Br)cc1	M5 ag 31
CCCCC(=O)N(C)c1c(CC)nc2c(OCC=C(C)C)cccn12	none
CC1=C(C(=O)N(C)C)CC(CC(=O)NC2CCCCC2)C(=O)N1CCC1=CCCCC1 (centres undefined)	none
CCN(CC)S(=O)(=O)c1ccc(C)c(NC(=O)CNc2cccc(S(=O)(=O)N3CCCC3)c2)c1	none
O=C(COC(=O)c1ccco1)NCCc1ccc(Cl)cc1	none
CCCOc1ccc(CSc2nc3ccccc3[nH]2)cc1	M5 antag 42
O=C(Cc1ccccc1Cl)Nc1cc(S(=O)(=O)N2CCOCC2)ccc1N1CCOCC1	none
COCCCNC(=O)C1CCN(C(=O)c2oc3cc4sc(N(C)C)nc4cc3c2C)CC1	none
CCCCN(C(=O)c1cccs1)C1CCS(=O)(=O)C1 (centres undefined)	none
CC(C)c1ccc(N=C2N=C(N)c3ccccc32)cc1	none
COc1ccc(S(=O)(=O)N2CCC(C(=O)N[C@@H](C)C(=O)NCc3ccccn3)CC2)cc1	none
CCNc1nnc(CCn2nc(C)c(Br)c2C)s1	CHRM5 PAM 24
COc1ccc(/C=N/NC(=O)C2CCN(c3ncc(C(F)(F)F)cc3Cl)CC2)cc1	none
CC1(c2ccc(Cl)cc2)NC(=O)N(CC(=O)N2CCc3ccccc32)C1=O (centres undefined)	M5 ag 40.0, M4 ag 37.5
C/C(=N\NC(=O)c1cccc(C)c1)c1ccc(N2CCOCC2)cc1	CHRM5 PAM 18.5
Cc1c(C)c2cc(Cl)c(O)c(CN3CCCC(C)C3)c2oc1=O (centres undefined)	CHRM4 antagonist 28
O=C(COC(=O)C1=COCCO1)Nc1ccccc1	none
Cc1n[nH]c(C)c1CCNC(=O)C1CCC(=O)N(CCc2cccc(F)c2)C1 (centres undefined)	CHRM5 PAM 24
COc1ccccc1C(CNC(=O)C(C)(C)Oc1ccc(Cl)cc1)N1CCCC1 (centres undefined)	M5 antag 72
CC1CCN(c2ccccc2NC(=O)c2ccc(C#N)cc2F)CC1	M4 PAM 23
CCC1(c2ccc(F)cc2)NC(=O)N(CC(=O)N2c3ccccc3CC2C)C1=O (centres undefined)	M5 ag 29
Cc1ccc(NC(=O)CSCC(=O)N2CCN(C(=O)c3ccco3)CC2)cc1	none
CCOc1ccc(CCNC(=O)Cn2ccc3ccccc3c2=O)cc1OCC	CHRM5 PAM 20
CCN1CCN(c2ccc(NC(=O)c3cc(S(=O)(=O)N4CCCC4)ccc3Cl)cc2)CC1	none
CN(C)N(Cc1ccccc1)C(=O)C(O)(c1ccccc1)c1ccccc1	none
CC(C)OC(=O)CSc1nc(N2CCOCC2)c2c(c1C#N)CC(C)(C)OC2	none
C/C(CC(=O)Nc1ccccc1Br)=N\NC(=O)C(=O)N1CCCC1	CHRM5 PAM 61
